Results: the array DNA melting data of Ke et al. (doi:10.1101/2024.01.08.574731)

Columns and labels:
[1] = folding enthalpy; higher = less favourable; fluorescence melt of hairpins on a sequencing array, two-state fit; conditions: sodium 0.088 M
Method in brief: (§1)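 Cy3 fluorescence of library hairpins on a sequenced MiSeq flow cell, with annealed Cy3 and quencher oligos, was imaged in 50 mM Na-HEPES pH 8.0, 25 mM NaCl in 2.5 °C steps up to 60 °C. Signals were normalised to pre-quench Cy3 and to control variants. Melting temperature and folding enthalpy came from bootstrapped two-state fits, inverse-variance combined over four replicates. Fitted temperatures were raised by 9.35 °C to match UV melts.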

[2] = melting temperature; fluorescence melt of hairpins on a sequencing array, two-state fit, raised by 9.35 °C to match UV melts; conditions: sodium 0.088 M
Method in brief: as §1

| Sequence | folding enthalpy [1] [kcal/mol] | Tm [2] [°C] |
| --- | --- | --- |
| GGAGGAGAAATCCTCC ((((((....)))))) | -40.8 | 54.4 |
| GGTATTCGAAAGAAGACC (((.(((....))).))) | -43.2 | 50.8 |
| GTCGTCGAAAGACTCGAC ((((((....)))..))) | -14.9 | 38.6 |
| GGCAACACGAAAGTGGCC (((..(((....)))))) | -37.4 | 52.6 |
| GCAAAGCGAAAGCCTAGC ((.(.((....)).).)) | -7.83 | 30.2 |
| GCGAAGGGAAACCCTCGC ((((.((....)).)))) | -42.3 | 53.4 |
| GTTTAGGGAAACTTGAAC (((.(.(....).).))) | -13 | 34.1 |
| GCGGATACCCGC ((((....)))) | -24.3 | 54.2 |
| GCTTACGGAAACGTGAGC (((.(((....))).))) | -43.4 | 52.6 |
| GGCGAACGAAAGTTGCC (((.(((....)))))) | -36.5 | 56.9 |
| GATCTTGTAAAAGATC ((((((....)))))) | -41.1 | 52.8 |
| GCGCTCGGAAACGAACGC (((.(((....))).))) | -38.5 | 55.7 |
| GGCAACGGAAACATCGCC (((.(.(....).).))) | -16.7 | 24.5 |
| GTGAGGCGAAAGCCACAC (((.(((....))).))) | -26.5 | 59.6 |
| GCGATATTTCGC ((((....)))) | -23.2 | 50.1 |
| GGACTTGGAAACAGGTCC ((((.((....)).)))) | -46.5 | 49.4 |
| GTCTACGCGAAAGCGGAC (((..(((....)))))) | -12.7 | 41.3 |
| GCGCCCGAAAGGGCACGC ((((((....)))..))) | -13.4 | 63.3 |
| GTGCGTGCGAAAGCACAC (((..(((....)))))) | -9.15 | 63.5 |
| GTAGGGGGAAACCTCTGC (.((.((....)).)).) | -16.8 | 31.9 |
| GTAAGAGGAAACTCTCAC ((.((((....)))).)) | -14.8 | 26.3 |
| GATAACGAAAGTTTATC ((((((....))).))) | -14.2 | 31.8 |
| GCGGCGCGAAAGCGAGGC ((..(((....)))..)) | -24.8 | 63.9 |

| Sequence | folding enthalpy [1] [kcal/mol] | Tm [2] [°C] |
| --- | --- | --- |
| GGCTCCGGAAACAGAGCC (((((.(....).))))) | -34 | 50.5 |
| GCCCTGCGAAAGCAAAGC ((..(((....)))..)) | -6.64 | 29.2 |
| GCTGTCGAAAGACAAAGC ((((((....)))..))) | -23.9 | 48.9 |
| CGAATCGGAAACGAGTCG (((.(((....))).))) | -40.2 | 51.3 |
| CGAAGCCGGAAACGGTCG (((..(((....)))))) | -12.6 | 37.8 |
| GGATCTGCGAAAGCATCC (((..(((....)))))) | -14.9 | 35.2 |
| GCTTGGACGAAAGTCAGC (((..(((....)))))) | -16.7 | 42.1 |
| GGCGTAGGAAACCACGCC (((((.(....).))))) | -53.2 | 56.2 |
| GATCGTCTTCACGATC ((((((....)))))) | -45.7 | 53.4 |
| GTTACACGAAAGTGAAAC (((.(((....))).))) | -23.6 | 45.3 |
| GATCGGTAAGCCGATC ((((((....)))))) | -49.4 | 58.9 |
| GCGGTCGGAAACGACTGC ((.((((....)))).)) | -41.5 | 64.2 |
| GAGTTCACGAAAGTGCTC (((..(((....)))))) | -10.9 | 28.1 |
| GTATTTGGAAACGAATAC (((((.(....).))))) | -30.2 | 35.8 |
| GCGTCGCGAAAGCCATGC ((.(.((....)).).)) | -16.2 | 41.5 |
| GCATGTGGAAACATATGC ((((.((....)).)))) | -30.9 | 49.5 |
| GAAATTGGAAACGATTTC (((((.(....).))))) | -30.1 | 37.6 |
| GTGAACCGAAAGGTCAC (((.(((....)))))) | -27.2 | 54.9 |
| GCTAAAGAAATTTAGC ((((((....)))))) | -28.8 | 41.7 |
| CGCAACCGGAAACGGGCG (((..(((....)))))) | -20.8 | 50.1 |
| GTTTTTGGAAACAAAAGC (.(((((....))))).) | -29.6 | 35.6 |
| GGGAATACGAAAGTACCC (((..(((....)))))) | -23 | 33.9 |
| GGTGCCACGAAAGTGACC (((..(((....)))))) | -15.5 | 35.5 |

| Sequence | folding enthalpy [1] [kcal/mol] | Tm [2] [°C] |
| --- | --- | --- |
| GATCGCATACGCGATC ((((((....)))))) | -36.1 | 69.3 |
| GGGTAAGGAAACCTACCC (((((.(....).))))) | -30.6 | 42.9 |
| GCTGTAGCGAAAGCTAGC (((..(((....)))))) | -14 | 46.4 |
| CGCGATCGGAAACGAGCG (((..(((....)))))) | -34.2 | 53 |
| GTGTGTGGAAACACGTAC ((..(((....)))..)) | -11.8 | 38.7 |
| GATCATTTTAATGATC ((((((....)))))) | -53.2 | 53.6 |
| GCTTCTGGAAACAGAAAC (.(((((....))))).) | -17.7 | 32.2 |
| GCAAGCGAAAGCTATTGC ((((((....)))..))) | -17.5 | 42.8 |
| GGAGGCGAAAGCCGATCC ((((((....)))..))) | -9.71 | 51.8 |
| GAACTCCGAAAGGATTTC (((.(((....))).))) | -23.5 | 35.2 |
| GATCGGGACCCGATC ((((((...)))))) | -41.2 | 56.9 |
| GATCTGACCACAGATC ((((((....)))))) | -36.3 | 49 |
| GATCGTCACTACGATC ((((((....)))))) | -46.1 | 55 |
| GAAAGAGAAATCTTTC ((((((....)))))) | -18.2 | 36.8 |
| GAGCACGAAAGTGTCTC ((((((....))).))) | -23.3 | 53.2 |
| GGGCGATCGAAAGATCCC (((..(((....)))))) | -17.1 | 48.6 |
| GGCTTCGAAAGAACGGCC ((((((....)))..))) | -27.9 | 43 |
| GAGAACCGAAAGGTCCTC (((.(((....))).))) | -24.6 | 46.6 |
| GCGGAACCCGC ((((...)))) | -20.8 | 53.8 |
| GATCCACAGGTGGATC ((((((....)))))) | -40.9 | 57 |
| GATGATCCGAAAGGAATC (((..(((....)))))) | -14.3 | 34.7 |
| GGATTCGAAAGAAGATCC ((((((....)))..))) | -12.2 | 28.1 |
| GTGTAAGAAATTACAC ((((((....)))))) | -29.2 | 46.1 |

| Sequence | folding enthalpy [1] [kcal/mol] | Tm [2] [°C] |
| --- | --- | --- |
| GTCCCACGAAAGTGGAC (((.(((....)))))) | -13.1 | 49.9 |
| GACCCTGGAAACAGGATC ((.((((....)))).)) | -21.8 | 37.6 |
| GCGAGAGTCGC ((((...)))) | -11.3 | 55.5 |
| GTGATCGAAAGATCACAC ((((((....)))..))) | -14.1 | 67.3 |
| GTGAACGGAAACGTCCAC (((.(((....))).))) | -31.9 | 45.1 |
| GAATCTGAAAAGATTC ((((((....)))))) | -36.8 | 49.8 |
| GATCACGGGGGTGATC ((((((....)))))) | -36.7 | 56.8 |
| GTCTGCTCGAAAGAGGAC (((..(((....)))))) | -18.1 | 31.3 |
| GCTTCGGGAAACCGAGGC ((.((((....)))).)) | -42.3 | 53.5 |
| GCGTATGAACGC ((((....)))) | -18.9 | 52 |
| GAATTGAAAAATTC (((((....))))) | -13.5 | 31.7 |
| GATACGCGAAAGCGGATC (((.(((....))).))) | -29.3 | 66 |
| GCAGAGGGAAACCTCTGC (((((((....))))))) | -46.2 | 67.9 |
| GCCGCGCGAAAGCGGAGC ((..(((....)))..)) | -12.8 | 52.5 |
| GCACGGCGAAAGCCTAGC ((..(((....)))..)) | -14.4 | 39.5 |
| GTAGGTGGAAACACCTGC (.(((((....))))).) | -18.5 | 53.4 |
| GGATGGGAAACCATCC ((((((....)))))) | -37.3 | 59.2 |
| GGTTGCACGAAAGTGACC (((..(((....)))))) | -11.2 | 34.2 |
| GTTTTTTCGAAAGAAAAC (((..(((....)))))) | -19.7 | 32.1 |
| GCGTTTGGAAACAAGTGC ((..(((....)))..)) | -15.8 | 31.4 |
| GCTTACGAAAGTAGGAGC ((((((....)))..))) | -25.3 | 35 |
| GTCAACGAAAGTTAGGAC ((((((....)))..))) | -17.1 | 31.8 |
| GAAGACGGAAACATCTTC (((((.(....).))))) | -20 | 29.8 |
